Screening results from PubChem.
The entries come from a sample that favours hits as a whole.
CHOP inhibitor = inhibitors of CHOP induction in ER stress response; CHO-K1 CHOP-promoter luciferase, tunicamycin-induced, 15-18 h; inhibition, % at 10 µM; 220,000 compounds, 3.8% hits;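 active = compounds that reduced the stress-induced luciferase reporter signal by more than about 70% of percent inhibition, limit read from the data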;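 note: 0% = tunicamycin plus vehicle and 100% = wells without tunicamycin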
FXN GAA850 act = activators of GAA850 frataxin (FXN) promoter. AID 540364. activation, % at 6 µM. 360,000 compounds, 0.56% hits. HEK293 lucGAA850 FXN promoter luciferase reporter, 24 h; percent of 10 µM SAHA response;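 active = activation above the average of all compounds screened plus 3 SD, cutoff fixed separately per campaign, cut at about 7.5% in these data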;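 note: 0% = DMSO wells and 100% = 10 µM SAHA wells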
UPR XBP1 act = adaptive UPR (XBP1) activation; CHO-XBP1 luciferase reporter, IRE1-XBP1 UPR activation, luminescence; percent of tunicamycin response, DMSO as zero; activation, % at 20 µM; 330,000 compounds, 0.33% hits; AID 463104;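 active = versus positive control, 20 µM dose yields 30% or more activation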;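 note: 100% = tunicamycin at 10 µg/mL and 0% = DMSO only wells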
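Material: CHO cell line with stable XBP1 luciferase reporter; schedule: 16-18 h cell attachment at 37 °C, then 6 h compound exposure; signal: glow luminescence from Steady-Glo reagent; medium: serum-containing F12 medium, 10% FBS; benchmarks: tunicamycin 10 µg/mL and vehicle-only wells; read-out: percent activation relative to tunicamycin reference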
UPR CHOP act = activators of apoptotic arm of unfolded protein response (CHOP). CHO-CHOP luciferase reporter, UPR activation, luminescence; percent of tunicamycin response over DMSO baseline. activation, % at 10 µM. 330,000 compounds, 0.34% hits;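 active = at 10 µM dose, activation of 40% or more, normalized to positive control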;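 note: 100% = tunicamycin at 10 µg/mL and 0% = DMSO alone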
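System: CHO-CHOP luciferase reporter cell line | Buffer or medium: F12 medium containing 10% fetal bovine serum | Doses: One dose, 10 µM in 0.5% DMSO | Times: 6 h compound exposure at 37 °C after overnight seeding | Signal: Luciferase luminescence | Read-out: % activation vs tunicamycin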
Starred values were filed as active, the others as inactive.

How did COC(=O)c1c(NC(=O)CSc2ncnc3[nH]ncc23)sc2c1CCC2 do in these assays?
CHOP inhibitor: 76.6*; FXN GAA850 act: 1.4; UPR XBP1 act: -1.5; UPR CHOP act: 2.8

How did O/N=C/c1ccc(-c2cc(Cl)ccc2Cl)o1 do in these assays?
CHOP inhibitor: 95.6*; FXN GAA850 act: 1.7; UPR XBP1 act: -3.0; UPR CHOP act: -3.6

What do the screens show for `Cc1ccc(N2CC(C(=O)Nc3cc(S(=O)(=O)N4CCCCC4)ccc3C)CC2=O)cc1` (configuration not stated)?
FXN GAA850 act: -1.0

Results for O=C(NCc1cccs1)c1ccc2sc([C@H]3C[C@H](O)[C@@H](CO)O3)nc2c1 ?
FXN GAA850 act: 1.7

What do the screens show for `O=C(NCc1ccc(F)cc1)c1cc(C2CCCCN2S(=O)(=O)Cc2ccccc2)on1` (configuration not stated)?
FXN GAA850 act: -0.7

Results for Fc1ccc2c(Cl)c(-c3nnc(-c4cccs4)o3)sc2c1 ?
CHOP inhibitor: 90.6*; FXN GAA850 act: 2.2; UPR XBP1 act: -1.1; UPR CHOP act: 4.6

Results for COc1cccc(CN2CCC(C)(Oc3cccc(Cl)c3)C2)c1OC (configuration not stated) ?
FXN GAA850 act: -2.5

Results for Cn1c(=O)c2cc(NC(=S)NC3CCCCC3)ccc2n1Cc1ccc(Cl)cc1 ?
FXN GAA850 act: -2.6

How did O=C(NCC1CCCO1)c1ccc(Cl)c(NS(=O)(=O)c2ccc(F)cc2)c1 (configuration not stated) do in these assays?
FXN GAA850 act: -1.4

What do the screens show for `CCn1c(Cn2nnc(-c3ccccc3)n2)nnc1SCC(=O)Nc1ccccc1`?
CHOP inhibitor: 88.1*; FXN GAA850 act: -0.4; UPR XBP1 act: -6.4; UPR CHOP act: -3.2

Results for CN1C(=O)[C@H]2[C@@H](c3ccc(C(F)(F)F)cc3)N[C@]3(CCCN(CC4CCCCC4)C3=O)[C@H]2C1=O ?
FXN GAA850 act: -2.8

What do the screens show for `Oc1nc(Nc2cccc(Cl)c2)sc1/C=C1\C=Nc2ccccc21`?
CHOP inhibitor: 78.8*; FXN GAA850 act: 4.5; UPR XBP1 act: -2.1; UPR CHOP act: 4.6

How did CCSC1=N/C(=C\c2ccc3c(c2)OCO3)C(=O)S1 do in these assays?
CHOP inhibitor: 73.6*; FXN GAA850 act: -1.3; UPR XBP1 act: 0.6; UPR CHOP act: 2.1

How did CCCCOc1ccc(CNC(=S)N/N=C/c2ccc(OC)c(OC)c2)cc1 do in these assays?
CHOP inhibitor: 88.4*; FXN GAA850 act: 2.3; UPR XBP1 act: -1.0; UPR CHOP act: 2.4

Results for CCCC(=O)N=C1SC2CS(=O)(=O)CC2N1c1ccc(-c2nc3ccc(C)cc3s2)cc1 (configuration not stated) ?
CHOP inhibitor: 77.3*; FXN GAA850 act: 6.7; UPR XBP1 act: 65.0*; UPR CHOP act: 17.8

How did Cc1cc(N2CCN(c3ccccc3)CC2)nc(NCc2ccccc2)n1 do in these assays?
CHOP inhibitor: 87.8*; FXN GAA850 act: 2.7; UPR XBP1 act: 1.0; UPR CHOP act: -0.3

How did Cc1ccc2c(c1)N=C(c1ccc(F)cc1)CO2 do in these assays?
CHOP inhibitor: 78.5*; FXN GAA850 act: 6.2; UPR XBP1 act: -0.1; UPR CHOP act: 5.8

Results for CCOc1ccc(N(CC(=O)Nc2ccc(C)c(C)c2)S(=O)(=O)c2c(C)noc2C)cc1 ?
CHOP inhibitor: 75.6*; FXN GAA850 act: -2.1; UPR XBP1 act: -4.8; UPR CHOP act: -1.7

How did CC1(C(=O)NCC2CC2)Cc2c(-c3cccc(C(F)(F)F)c3)ccnc2O1 (configuration not stated) do in these assays?
FXN GAA850 act: -3.5

Results for CCOC(=O)c1c(C)oc2ccc(O)c(CN3CCCCC3)c12 ?
CHOP inhibitor: 0.6; FXN GAA850 act: 1.5; UPR XBP1 act: -2.0; UPR CHOP act: -2.4

What do the screens show for `CCCn1nc([N+](=O)[O-])c(C(C#N)c2nc3ccccc3o2)c(Cl)c1=O` (configuration not stated)?
CHOP inhibitor: 14.6; FXN GAA850 act: -1.2; UPR XBP1 act: -1.8; UPR CHOP act: -1.0

What do the screens show for `CCC(=O)NC(NC(=S)Nc1cccc2cccnc12)C(Cl)(Cl)Cl` (configuration not stated)?
CHOP inhibitor: 9.7; FXN GAA850 act: 1.5; UPR XBP1 act: -1.3; UPR CHOP act: 2.0

Results for O=[N+]([O-])c1ccc(-c2ccc(/C=N/Nc3nc(N4CCCCC4)nc(N4CCCCC4)n3)o2)cc1 ?
CHOP inhibitor: 95.2*; FXN GAA850 act: -0.5; UPR XBP1 act: 4.4; UPR CHOP act: 5.6

How did NC(=O)c1cccn1Cc1ccccc1Cl do in these assays?
CHOP inhibitor: -11.9; FXN GAA850 act: -2.9; UPR XBP1 act: 0.6; UPR CHOP act: 1.4

Results for CCc1ccn2cc(-c3ccc4c(c3)OCO4)nc2c1 ?
CHOP inhibitor: 77.7*; FXN GAA850 act: -8.9; UPR XBP1 act: -10.3; UPR CHOP act: -9.6

What do the screens show for `c1cnc(SCCOc2cccc3ccccc23)nc1`?
CHOP inhibitor: 76.2*; FXN GAA850 act: 4.7; UPR XBP1 act: 3.2; UPR CHOP act: 1.8

How did CN(C(=O)/C(N=Nc1cccc(C(F)(F)F)c1)=C(\O)C(F)(F)F)c1ccccc1 do in these assays?
CHOP inhibitor: 73.0*; FXN GAA850 act: -1.2; UPR XBP1 act: 2.2; UPR CHOP act: -1.4

How did COc1cc(CNC(=O)c2cc(-c3cc(Cl)ccc3OC)n[nH]2)cc(OC)c1 do in these assays?
FXN GAA850 act: -0.4

Results for COc1cccc(C(=Cc2ccc([N+](=O)[O-])cc2)C(=O)O)c1 ?
FXN GAA850 act: 0.1

How did O=c1ccc2cc(S(=O)(=O)N3CCN(c4ccccc4)CC3)ccc2[nH]1 do in these assays?
FXN GAA850 act: -0.1; UPR XBP1 act: 2.1; UPR CHOP act: -3.0

What do the screens show for `COc1ccc(S(=O)(=O)n2nc(OC(=O)C3CCCCC3)cc2N)cc1`?
CHOP inhibitor: 73.8*; FXN GAA850 act: 0.7; UPR XBP1 act: 1.5; UPR CHOP act: -0.8

How did COc1cccc(C#Cc2cnc3c(c2)C(=O)N([C@@H](C)CO)C[C@H](C)[C@H](CN(C)C(=O)C2CCC2)O3)c1 do in these assays?
FXN GAA850 act: -1.9

How did COc1cc2[nH]c(=O)n(CCC(=O)N3CCN(Cc4ccccc4)CC3)c(=O)c2cc1OC do in these assays?
CHOP inhibitor: -11.7; FXN GAA850 act: -1.0; UPR XBP1 act: -1.9; UPR CHOP act: -0.7

Results for COc1ccc(CN(C(=O)CN2C(=O)C(C)Oc3ccccc32)C2CCCC2)c(OC)c1 (configuration not stated) ?
CHOP inhibitor: 71.4*; FXN GAA850 act: 5.0; UPR XBP1 act: 1.9; UPR CHOP act: 0.2

Results for O=c1[nH]c(Nc2nc3ccccc3o2)nc2c1CCCC2 ?
CHOP inhibitor: 96.6*; FXN GAA850 act: 4.8; UPR XBP1 act: -0.8; UPR CHOP act: 30.3

How did COc1ccccc1-c1noc2c1C(=O)NCC2 do in these assays?
FXN GAA850 act: 0.2

What do the screens show for `CSc1ccc(Cn2c(C)c(C(=O)NCc3ccc(F)cc3)sc2=O)cc1`?
FXN GAA850 act: -1.2

What do the screens show for `C[C@@H]1CN([C@@H](C)CO)S(=O)(=O)c2ccc(Br)cc2O[C@@H]1CN(C)Cc1cccnc1`?
FXN GAA850 act: 0.5

How did COc1ccc(Cl)cc1NC(=O)c1cc(-c2ccc(C)cc2O)n[nH]1 do in these assays?
CHOP inhibitor: 2.0; FXN GAA850 act: 2.3; UPR XBP1 act: 0.1; UPR CHOP act: 4.0
